Blank lines part the entries; values can stand above or below the compound they belong to.
Tests used:
[1] = system: MCF-7 cells; assay: MTT cell toxicity assay; format: cell-based; conditions: 24 h exposure, click reaction of cyclooctyne 5 with azide 2 or 21
Method in brief: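 MCF-7 cells were seeded at 1 × 10⁴ cells/mL and exposed to a range of concentrations of azide and cyclooctyne for 24 h at 37 °C in 5% CO₂. MTT (5 mg/mL solution) was added for 4 h. Medium was removed, DMSO added, and OD read at 595 nm. Viability was calculated as OD sample / OD untreated control × 100%.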

[2] = reaction of 5 with benzyl azide in the same solvent system; cited from earlier work
[3] = Photophysical characterization; format: physicochemical; conditions: for ΦF: reference quinine sulfate
[4] = system: MCF-7 cells; assay: Fluorescence microscopy of in-cell click reaction; format: cell-based; conditions: 1 μM azide and 1 μM cyclooctyne 5
Method in brief: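 MCF-7 cells were seeded at 5 × 10⁵ cells/mL on chambered coverglass and grown overnight at 37 °C in DMEM/F12 with 5% FBS. Azide (1 μM in reduced-serum medium) was added for 4 h, followed by three PBS (pH 7.5) washes. Cyclooctyne (1 μM) was then added for 16 h at 37 °C, followed by three more washes. Imaging used 360/40 excitation and 470/40 emission filters. Controls were azide only, cyclooctyne only, and preformed adduct. 0.1% trypan blue was used for quenching.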

[5] = Frequency-domain fluorescence lifetime measurements in solution; format: physicochemical
Method in brief: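 Frequency-domain lifetimes were measured in solution (MeOH) in a 2 × 10 mm quartz cuvette at 18 °C. Excitation was a frequency-modulated 280 nm LED, with emission collected through a 305 nm long-pass filter. PPO in ethanol (τ = 1.4 ns) served as lifetime reference. Modulation-phase data were fitted to a multi-exponential decay model, judged by residuals and χ².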

[6] = Parallel artificial membrane permeability assay; format: in vitro ADME; conditions: for % Fraction Absorbed / Log Pe: 75 μM; for % Fraction Absorbed: 16 h, ambient temperature; for Log Pe: log of the effective permeability coefficient
Method in brief: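 PAMPA used a polycarbonate filter (0.45 μm pore) coated for 5 min with lecithin (1% or 4% in dodecane). Donor wells held test compound at 75 μM in 5% DMSO/PBS; acceptor wells held PBS. Plates were incubated 16 h at ambient temperature with gentle shaking. Acceptor concentration was measured by UV-Vis against a theoretical-equilibrium solution. Log Pe was calculated by the Wohnsland–Faller equation; at least triplicate.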

[7] = Water solubility of azido nucleosides; format: physicochemical
[8] = Kinetic analysis of SPAAC reaction by 1H NMR; conditions: reaction with cyclooctyne 5 in ACN-d6/D2O (3:1, v/v)
[9] = In 50 mM phosphate buffer pH 7.0

Compound: OCC1C2CCC#CCCC12 (stereo not shown) [Compound 5]
non-cytotoxic dosage [1]: 1 µM
second order rate constant k [2]: 0.14 M⁻¹ s⁻¹

Compound: 8-(1,2,3-Triazol-1H-yl)adenosine-MFCO adduct [Compound 17]
εmax [3]: 16400 M^−1cm^1
λmax(emi) [3, 9]: 399 nm
λmax(emi) ([3]; In DMSO): 397 nm
Brightness ([3]; In MeOH): 0.10 M^−1cm^1
Stokes shift ([3]; In MeOH): 111 nm
λmax(abs) ([3]; In MeOH): 271 nm
λmax(emi) ([3]; In MeOH): 399 nm
λmax(exc) ([3]; In MeOH): 288 nm
ΦF ([3]; In MeOH): 0.006
τ1 ([5]; In MeOH): 0.10 ns
τ2 ([5]; In MeOH): 0.90 ns
τ3 ([5]; In MeOH): 5.30 ns
f1 ([5]; In MeOH, fractional contribution of τ1): 0.46%
f2 ([5]; In MeOH, fractional contribution of τ2): 0.39%
f3 ([5]; In MeOH, fractional contribution of τ3): 0.15%
τaverage ([5]; in vitro (methanol solution)): 1.20 ns

Compound: [N-]=[N+]=Nc1nc2c(N)ncnc2n1[C@@H]1O[C@H](CO)[C@@H](O)[C@@H]1O [Compound 2, 8-azido-9-(β-D-arabinofuranosyl)adenine]
fluorescence of azide substrate [3]: no fluorescence
% Fraction Absorbed [6]: 18%
Log Pe [6]: −0.5 cm/s
Permeability (fraction absorbed) ([6]; 150 μM concentration): b Permeability for 2 at a 150 μM concentration was also 18%.
non-cytotoxic dosage [1]: 1 µM
fluorescence localization in live cells [4]: strong fluorescent localization to the nucleus
water solubility [7]: easily water soluble

Compound: [N-]=[N+]=Nc1nc2c(N)ncnc2n1[C@@H]1O[C@H](CO)[C@@H](O)[C@H]1O [Compound 1, 8-azidoadenosine]
second order rate constant [8]: 0.11 M⁻¹ s⁻¹
water solubility [7]: easily water soluble

Compound: [N-]=[N+]=Nc1nc2c(N)ncnc2n1[C@H]1C[C@H](O)[C@@H](CO)O1 [Compound 4, 8-azido-2′-deoxyadenosine]
% Fraction Absorbed [6]: 20%
Log Pe [6]: −0.5 cm/s

Further lines, with some results ahead:

fluorescence of azide substrate [3]: no noticeable fluorescence
Compound: [N-]=[N+]=Nc1cn([C@@H]2O[C@H](CO)[C@@H](O)[C@H]2O)c(=O)[nH]c1=O [Compound 21, 5-azidouridine]
non-cytotoxic dosage [1]: 1 µM
fluorescence localization in live cells [4]: fluorescence localized in the nucleus

εmax [3]: 7100 M^−1cm^1
λmax(emi) [3, 9]: 339/434
λmax(emi) ([3]; In DMSO): 331/419
Brightness ([3]; In MeOH): 0.06 M^−1cm^1
Stokes shift ([3]; In MeOH): 58 nm
λmax(abs) ([3]; In MeOH): 269 nm
λmax(emi) ([3]; In MeOH): 327/412
ΦF ([3]; In MeOH): 0.009
Compound: 5-(1,2,3-Triazol-1H-yl)uridine-MFCO adduct [Compound 27]

% Fraction Absorbed [6]: 22%
Log Pe [6]: −0.5 cm/s
Compound: [N-]=[N+]=Nc1nc(N)c2ncn([C@@H]3O[C@H](CO)[C@@H](O)[C@H]3O)c2n1 [Compound 19, 2-azidoadenosine]
fluorescence localization in live cells [4]: fluorescence localized in the nucleus

From paper PMC4826778 (Bioconjugate chemistry, 2015)
